{"source": "ChEMBL document CHEMBL5724801", "about": "“EUbOPEN Chemogenomics Library - Multiplex” (2024)", "tested_on": "U2OS", "assay": "Multiplex assay against U2OS", "type": "toxicity, cell-based", "settings": "human", "outline": "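Imaging took place on a CQ1 microscope at 37°C and 5% CO2 once compound had been added to live cells stained at seeding with Hoechst33342, BioTracker Green Microtubule Cytoskeleton Dye, MitoTracker Red and Annexin V Alexa Fluor 680. CellPathfinder machine-learning gating classed cells as Hoechst high-intensity objects or normal cells, classed normal cells as having healthy, pyknosed or fragmented nuclei, and classed pyknosed cells as mitotic or apoptotic. Tubulin, mitochondrial-mass and membrane-permeability phenotypes are per cents of the healthy-nucleus cells.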", "key": {"[1]": {"settings": "12 h, 1 µM, compound concentration 1 uM"}, "[2]": {"settings": "12 h, 10 µM, compound concentration 10 uM"}, "[3]": {"settings": "24 h, 1 µM, compound concentration 1 uM"}, "[4]": {"settings": "24 h, 10 µM, compound concentration 10 uM"}, "[5]": {"settings": "48 h, 1 µM, compound concentration 1 uM"}, "[6]": {"settings": "48 h, 10 µM, compound concentration 10 uM"}}, "note": "Values joined by “and” are separate entries in the source; they are usually repeats but may differ in a detail not shown here. Equal entries are not always repeated.", "data": [{"smiles": "N#Cc1ccnc(Nc2cc(C3CCN(C4COC4)CC3)cc(N3CCC(F)(F)C3)n2)c1", "values": [{"measurement": "Population Apoptotic (%)", "setting": "[1]", "result": "40.82% and 36.11%"}, {"measurement": "Population Fragmented Nuclei (%)", "setting": "[1]", "result": "3.13% and 0.79%"}, {"measurement": "Population Healthy Nuclei (%)", "setting": "[1]", "result": "84.07% and 70.87%"}, {"measurement": "Population Hoechst High Intensity Objects (%)", "setting": "[1]", "result": 0, "unit": "%"}, {"measurement": "Population Membrane Permeable-Phenotype (%)", "setting": "[1]", "result": "3.11% and 2.22%"}, {"measurement": "Population Mitochondria Different-Phenotype (%)", "setting": "[1]", "result": "0.62% and 8.89%"}, {"measurement": "Population Mitotic Cells (%)", "setting": "[1]", "result": "59.18% and 63.89%"}, {"measurement": "Population Normal (%)", "setting": "[1]", "result": 100, "unit": "%"}, {"measurement": "Population Pyknosed Nuclei (%)", "setting": "[1]", "result": "12.79% and 28.35%"}, {"measurement": "Population Tubulin-Different-Phenotype (%)", "setting": "[1]", "result": "4.35% and 2.22%"}, {"measurement": "Population Apoptotic (%)", "setting": "[2]", "result": "46.67% and 38.95%"}, {"measurement": "Population Fragmented Nuclei (%)", "setting": "[2]", "result": "9.07% and 13.15%"}, {"measurement": "Population Healthy Nuclei (%)", "setting": "[2]", "result": "64.38% and 42.25%"}, {"measurement": "Population Hoechst High Intensity Objects (%)", "setting": "[2]", "result": 0, "unit": "%"}, {"measurement": "Population Membrane Permeable-Phenotype (%)", "setting": "[2]", "result": "7.56% and 17.78%"}, {"measurement": "Population Mitotic Cells (%)", "setting": "[2]", "result": "53.33% and 61.05%"}, {"measurement": "Population Normal (%)", "setting": "[2]", "result": 100, "unit": "%"}, {"measurement": "Population Pyknosed Nuclei (%)", "setting": "[2]", "result": "26.55% and 44.6%"}, {"measurement": "Population Tubulin-Different-Phenotype (%)", "setting": "[2]", "result": "73.88% and 62.22%"}, {"measurement": "Total Cell Count", "setting": "[2]", "result": "452 and 213"}, {"measurement": "Population Apoptotic (%)", "setting": "[3]", "result": "47.06% and 53.12%"}, {"measurement": "Population Fragmented Nuclei (%)", "setting": "[3]", "result": "3.81% and 2.05%"}, {"measurement": "Population Healthy Nuclei (%)", "setting": "[3]", "result": "82.57% and 76.03%"}, {"measurement": "Population Hoechst High Intensity Objects (%)", "setting": "[3]", "result": 0, "unit": "%"}, {"measurement": "Population Membrane Permeable-Phenotype (%)", "setting": "[3]", "result": "2.18% and 6.31%"}, {"measurement": "Population Mitochondria Different-Phenotype (%)", "setting": "[3]", "result": "0.49% and 8.11%"}, {"measurement": "Population Mitotic Cells (%)", "setting": "[3]", "result": "52.94% and 46.88%"}, {"measurement": "Population Normal (%)", "setting": "[3]", "result": 100, "unit": "%"}, {"measurement": "Population Pyknosed Nuclei (%)", "setting": "[3]", "result": "13.63% and 21.92%"}, {"measurement": "Population Tubulin-Different-Phenotype (%)", "setting": "[3]", "result": "2.67% and 3.6%"}, {"measurement": "Population Apoptotic (%)", "setting": "[4]", "result": "51.37% and 67.97%"}, {"measurement": "Population Fragmented Nuclei (%)", "setting": "[4]", "result": "11.21% and 9%"}, {"measurement": "Population Healthy Nuclei (%)", "setting": "[4]", "result": "50.11% and 30.33%"}, {"measurement": "Population Hoechst High Intensity Objects (%)", "setting": "[4]", "result": "0% and 0.47%"}, {"measurement": "Population Membrane Permeable-Phenotype (%)", "setting": "[4]", "result": "6.75% and 10.94%"}, {"measurement": "Population Mitochondria Different-Phenotype (%)", "setting": "[4]", "result": "21.94% and 51.56%"}, {"measurement": "Population Mitotic Cells (%)", "setting": "[4]", "result": "48.63% and 32.03%"}, {"measurement": "Population Normal (%)", "setting": "[4]", "result": "100% and 99.53%"}, {"measurement": "Population Pyknosed Nuclei (%)", "setting": "[4]", "result": "38.69% and 60.66%"}, {"measurement": "Population Tubulin-Different-Phenotype (%)", "setting": "[4]", "result": "58.65% and 40.62%"}, {"measurement": "Total Cell Count", "setting": "[4]", "result": "473 and 212"}, {"measurement": "Population Apoptotic (%)", "setting": "[5]", "result": "55.7% and 66.67%"}, {"measurement": "Population Fragmented Nuclei (%)", "setting": "[5]", "result": "3.56% and 4.98%"}, {"measurement": "Population Healthy Nuclei (%)", "setting": "[5]", "result": "85.19% and 78.61%"}, {"measurement": "Population Hoechst High Intensity Objects (%)", "setting": "[5]", "result": "0.14% and 0%"}, {"measurement": "Population Membrane Permeable-Phenotype (%)", "setting": "[5]", "result": "1.84% and 5.06%"}, {"measurement": "Population Mitochondria Different-Phenotype (%)", "setting": "[5]", "result": "0.67% and 6.33%"}, {"measurement": "Population Mitotic Cells (%)", "setting": "[5]", "result": "44.3% and 33.33%"}, {"measurement": "Population Normal (%)", "setting": "[5]", "result": "99.86% and 100%"}, {"measurement": "Population Pyknosed Nuclei (%)", "setting": "[5]", "result": "11.25% and 16.42%"}, {"measurement": "Population Tubulin-Different-Phenotype (%)", "setting": "[5]", "result": "3.01% and 2.53%"}, {"measurement": "Population Apoptotic (%)", "setting": "[6]", "result": "68.72% and 75.36%"}, {"measurement": "Population Fragmented Nuclei (%)", "setting": "[6]", "result": "9.35% and 11.35%"}, {"measurement": "Population Healthy Nuclei (%)", "setting": "[6]", "result": "37.83% and 28.38%"}, {"measurement": "Population Hoechst High Intensity Objects (%)", "setting": "[6]", "result": "0.22% and 0%"}, {"measurement": "Population Mitochondria Different-Phenotype (%)", "setting": "[6]", "result": "37.93% and 24.62%"}, {"measurement": "Population Mitotic Cells (%)", "setting": "[6]", "result": "31.28% and 24.64%"}, {"measurement": "Population Normal (%)", "setting": "[6]", "result": "99.78% and 100%"}, {"measurement": "Population Pyknosed Nuclei (%)", "setting": "[6]", "result": "52.83% and 60.26%"}, {"measurement": "Population Tubulin-Different-Phenotype (%)", "setting": "[6]", "result": "56.9% and 30.77%"}, {"measurement": "Total Cell Count", "setting": "[6]", "result": "461 and 229"}]}]}
